Screening data (PubChem)
UHRF1 MBD2 ctr: human UHRF1 methylated DNA binding inhibitors; inhibition, % at 4.4 µM; UHRF1 binding to methylated oligo, TR-FRET; 370,000 tested, 0.75% active; Q96T88; in the data active means inhibition above about 21%;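 further: UHRF1 SRA domain binding a hemimethylated CpG hairpin DNA probe; 0% = median of test compound wells and 100% = reference inhibitor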
CASP6 VEID inh: caspase-6 (human) enzyme inhibition; P55212; purified caspase-6, Z-VEID-R110 cleavage fluorescence; inhibition, % at 12.5 µM; 350,000 tested, 0.53% active; AID 686996;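 active means mean inhibition across replicates at least about 35%, with every replicate also reaching that limit, limit read from the data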;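 further: 0% = median of neutral control wells and 100% = no fluorescence left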
MBD2 inh: blocks human MBD2 binding to methylated DNA | Q9UBB5 | TR-FRET, MBD2 binding to methylated oligonucleotide | inhibition, % at 4.4 µM | 370,000 tested, 0.31% active; in the data active means inhibition above about 13%
Target sequence (Q9UBB5 whole entry, looked up): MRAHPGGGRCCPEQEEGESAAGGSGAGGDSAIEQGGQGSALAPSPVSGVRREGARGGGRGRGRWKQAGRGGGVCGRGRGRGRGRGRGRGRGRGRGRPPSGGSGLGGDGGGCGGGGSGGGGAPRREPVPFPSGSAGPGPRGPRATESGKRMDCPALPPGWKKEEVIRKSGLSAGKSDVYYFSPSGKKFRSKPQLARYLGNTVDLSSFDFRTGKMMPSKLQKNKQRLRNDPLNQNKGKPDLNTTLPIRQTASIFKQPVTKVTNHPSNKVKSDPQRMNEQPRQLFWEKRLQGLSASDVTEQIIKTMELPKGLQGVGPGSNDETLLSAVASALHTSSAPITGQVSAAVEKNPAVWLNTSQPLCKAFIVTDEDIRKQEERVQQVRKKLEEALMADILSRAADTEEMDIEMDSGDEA
NSD2 HMT inh: blocks human histone methyltransferase NSD2. O96028. NSD2 peptide methylation, AlphaScreen, 120 min. inhibition, % at 12.5 µM. 310,000 tested, 0.54% active. AID 743445; in the data active means inhibition above about 50%
LEDGF integ inh: blocks HIV-1 LEDGF/p75-dependent DNA integration. TR-FRET IN-LEDGF/p75 DNA integration, Eu/Cy5. inhibition, % at 3.7 µM. 370,000 tested, 0.64% active. AID 743269;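 active means inhibition above the screen-wide mean plus 3 SD, cut at about 13% in these data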;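 further: signal is the Cy5 over europium emission ratio at 671 and 618 nm; 0% = plate median of compound wells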
TDP2 absorb: blocks human TDP2 phosphodiesterase activity; O95551; recombinant TDP2, T5PNP hydrolysis, p-nitrophenol absorbance 415 nm; 370,000 tested, 0.34% active; AID 720702; inhibition, % at 12.8 µM;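 active means inhibition above the mean of all tested compounds plus 3 SD, set per campaign, cut at about 25% in these data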;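 further: 0% = DMSO with enzyme and 100% = buffer with substrate but no TDP2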
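System: recombinant human TDP2 / Amount: 120 nM TDP2 per well / Also added: 5 mM T5PNP chromogenic substrate / Doses: 12.8 µM single point, 1% DMSO / Incubation: 2 h at 37 °C / Detection: p-Nitrophenol epi absorbance / Evaluation: % inhibition relative to enzyme-containing and enzyme-free wells / Repeats: singlicate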
Alpha artifact: interferes with AlphaScreen signal, flagging NSD2 false positives | AlphaScreen artifact counterscreen, preloaded methylated H4 peptide | AC35, µM (highest dose often 10 µM), for the others: top-dose activity change, negative = signal loss | 1,500 tested, 9.4% active | shares compounds with NSD2 HMT inh; call rule not given here
* marks the source's active call; other numbers are inactive results; · = no result given; + = active, no number. Sampled rows, rich in hits. Any-hit rate of the full collection: about 1.8%.

SMILES	UHRF1 MBD2 ctr	CASP6 VEID inh	MBD2 inh	NSD2 HMT inh	LEDGF integ inh	TDP2 absorb	Alpha artifact
CCOc1ccccc1/C=N/NC(=O)c1nnn(-c2nonc2N)c1CN1CCC(C)CC1	2	-1	-3	83*	0	3	-9%
CC(C)(C)c1ccc(O)c(N=Cc2cc3c(cc2[N+](=O)[O-])OCO3)c1	-3	1	-2	1	7	-6	·
CCC(=O)Nc1ccc2c(c1)C(=O)N(C)C[C@@H](OC)[C@@H](C)CN(CCC(F)(F)F)[C@@H](C)CO2	·	1	·	·	·	·	·
COc1ccc(Sc2ccccc2CN(C)C)cc1OC	2	·	-1	16	3	-3	·
CN1[C@@H]2c3ccc(C4=CCCCC4)c(=O)n3C[C@H]1[C@H](CO)[C@H]2C(=O)NCc1cccc(F)c1	·	-1	·	·	·	·	·
N=C1S/C(=C\c2ccc(-c3ccccc3C(=O)O)o2)C(=O)N1c1ccc2c(c1)OCO2	23*	20	7	99*	-1	-9	-4%
O=S(=O)(N[C@@H]1CC[C@H](CCn2cc(C3CC3)nn2)O[C@H]1CO)c1ccc(Cl)cc1	·	-1	·	·	·	·	·
Nc1nonc1-c1nc2ccccc2n1CC(=O)N/N=C/c1ccc(-c2ccccc2C(=O)O)o1	3	60*	-3	63*	-1	9	-2%
CC1=Nc2cccc3cccc(c23)N1C	-7	·	-5	+	-8	6	3%
CCN(CC)CCNC(=O)c1c(C)[nH]c(/C=C2\C(=O)Nc3ccc(F)cc32)c1C	·	·	·	50*	·	·	-14%
COc1cc(SC)ccc1C(=O)NCC1CCCCC1	-2	0	4	-2	5	5	·
Cc1nnc(NC(=O)CSc2nnc(C)n2Cc2ccccc2)s1	4	·	5	0	-4	-3	·
COC1=C(c2ccccc2)C(=O)c2ccccc2C1=O	-5	·	-17	81*	8	7	-1%
O=C(c1ccc(F)cc1)N1CC(=O)N2[C@H](C1)[C@@H](c1ccc(C#CC3CCCC3)cc1)[C@@H]2CO	·	1	·	·	·	·	·
Cc1cc(NC(=O)CSc2nc(-c3cccs3)cc(C(F)(F)F)n2)no1	2	·	-1	-3	-3	-5	·
COc1ccc(-n2nnnc2SCC(=O)c2ccc3c(c2)OCCO3)cc1	-2	·	5	98*	0	-7	-3%
CCCNC(=O)N1CC(=O)N2[C@H](CO)[C@@H](c3ccc(C#CCC4CCCC4)cc3)[C@@H]2C1	·	4	·	·	·	·	·
O=C(NCCc1ccccn1)C1CCCN1S(=O)(=O)c1ccc(Cl)cc1 (stereo not drawn)	-2	·	1	119*	1	-8	-1%
c1ccc(-c2noc(CN3CCN(c4ccccc4)CC3)n2)cc1	0	0	0	·	-2	2	·
CCN(Cc1cn(CC2CCCCC2)nn1)S(=O)(=O)c1ccccc1Br	9	·	3	·	5	-10	·
CN1C(=O)c2cc(NC(=O)C3CC3)ccc2OC[C@@H]2O[C@@H](CC(=O)O)CC[C@H]21	·	1	·	·	·	·	·
N=c1c(C(=O)NCc2ccco2)cc2c(=O)n3ccccc3nc2n1C1CCCC1	-7	99*	-2	66*	5	2	1%
CCCCN(C(=O)c1cccc(N2C(=O)c3ccccc3C2=O)c1)c1c(N)n(CC(C)C)c(=O)[nH]c1=O	1	2	-2	3	1	1	·
CCN1CC2CCCC3(C1)C(=O)NC1(CCCCC1)N=C23 (stereo not drawn)	1	·	3	56*	0	2	-4%
CCCC(CCC(=O)Nc1cccc([N+](=O)[O-])c1)C(=O)O (stereo not drawn)	-1	-1	-7	83*	1	5	-1%
SMILES	UHRF1 MBD2 ctr	CASP6 VEID inh	MBD2 inh	NSD2 HMT inh	LEDGF integ inh	TDP2 absorb	Alpha artifact
Cc1cc(Br)cn2c(Cc3ccccc3C(F)(F)F)c(-c3ccccc3)nc12	7	-2	-1	·	-1	3	·
Cc1ccc(/C=C2\C(=N)N3N=C(CC(=O)N4CCCCC4)SC3=NC2=O)cc1	6	2	-3	9	5	-2	·
Cc1cccc(C(=O)NCC(=O)OCc2nnc(-c3ccccc3)o2)c1	1	0	-3	+	-1	8	-1%
CN(C)c1ccc2c(c1)OC(N)=C(C#N)C2c1cccc(F)c1 (stereo not drawn)	·	·	·	-2	·	·	·
O=C(NC1=NCCS1)c1csc2ccccc12	-2	·	3	70*	6	-12	-3%
O=C(N[C@H]1CC[C@@H](CCNS(=O)(=O)Cc2ccccc2)O[C@@H]1CO)c1ccc2c(c1)OCO2	·	-2	·	·	·	·	·
Cc1ccc(C(=O)NC(=S)c2c(C)cc3ccccn23)cc1	-7	-2	-4	92*	5	7	6.4µM*
Cc1onc(-c2c(Cl)cccc2Cl)c1C(=O)ONC(=O)c1cc(C(F)(F)F)cc(C(F)(F)F)c1	0	-5	-6	59*	3	-28	0%
S=C1NCN(Cc2ccco2)CN1CCc1ccccc1	-1	0	-2	53*	1	2	-3%
Cc1cc(Oc2ccc([N+](=O)[O-])cc2)nc(N2CCOCC2)n1	1	0	-4	-1	6	-22	·
CCOC(=O)C1=C(C)N(C)C(=S)NC1c1ccccc1Cl (stereo not drawn)	-1	·	-4	96*	-2	-5	1%
O=C1C=C(c2c(O)ccc3ccccc23)c2ccccc2C1=O	3	22	-2	112*	-2	19	-14%
COc1ccc2c3c([nH]c2c1)[C@@H](CO)N(C(=O)Nc1ccc(F)cc1)CC31CCN(S(=O)(=O)c2cccs2)CC1	·	2	·	·	·	·	·
